MPTP block – blocks calcium-induced mitochondrial swelling. AID 602449. inhibition, % at 10 µM. hit rate 1.4% among 360,000. isolated mouse mitochondria, Ca2+ swelling absorbance, 30 min;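 active = inhibition of 50% or more, scaled per plate between neutral and stimulator controls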;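 also: 0% = DMSO wells given calcium and 100% = 1 mM EGTA wells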
TbMetRS inhib – blocks T. brucei methionyl-tRNA synthetase activity; hit rate 0.4% among 360,000; inhibition, % at 11.9 µM; purified T. brucei MetRS, ATP depletion, Kinase-Glo luminescence;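 active = inhibition above a per-plate cutoff of the control wells' mean inhibition plus 3 SD, cut at about 5.5% in these data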;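 also: 0% = DMSO wells median and 100% = median of wells with control inhibitor compound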
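Test system: purified T. brucei MetRS enzyme. Also added: ATP, methionine and E. coli bulk tRNA substrates. Compound: 11.9 µM single point. Schedule: 15 min enzyme-compound preincubation, 2 h reaction, 10 min detection, 25 °C. Signal: luciferase luminescence of residual ATP, Kinase-Glo. Evaluation: percent inhibition versus plate control medians. Controls: DMSO wells, low control.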
CHOP inh – inhibitors of CHOP induction in ER stress response; CHO-K1 CHOP-promoter luciferase, tunicamycin-induced, 15-18 h; hit rate 3.8% among 220,000; AID 2732; inhibition, % at 10 µM;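 active = compounds that reduced the stress-induced luciferase reporter signal by more than about 70% of percent inhibition, limit read from the data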;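 also: 0% = tunicamycin plus vehicle and 100% = wells without tunicamycin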
NR3A LBD binder – modulators (binders) of human NR3A ligand-binding domain; NR3A LBD differential scanning fluorimetry, Tm shift; 0% = protein alone, 100% = glycine-bound protein; Tm shift relative to glycine control, % at 25 µM; hit rate 2.5% among 340,000; AID 1259313;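 active = melting temperature shift of at least 10% of the positive control shift, at one fixed dose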
WT yeast gro inh – growth inhibition of WT yeast, mitochondrial fusion screen; AID 1362; hit rate 2.1% among 190,000; inhibition, % at 10 µM; mitochondrial fusion phenotypic screen, WT strain; in the data active = inhibition above about 58%; tested in S. cerevisiae
EBV gp42 block – inhibitors of Epstein-Barr virus glycoprotein 42 | Fluorescence polarization binding assay, mP read-out | inhibition, % (tested at 21.74 µM) | hit rate 0.42% among 220,000; in the data active = inhibition above about 50%
Target sequence (Q1HVG2 whole entry, looked up): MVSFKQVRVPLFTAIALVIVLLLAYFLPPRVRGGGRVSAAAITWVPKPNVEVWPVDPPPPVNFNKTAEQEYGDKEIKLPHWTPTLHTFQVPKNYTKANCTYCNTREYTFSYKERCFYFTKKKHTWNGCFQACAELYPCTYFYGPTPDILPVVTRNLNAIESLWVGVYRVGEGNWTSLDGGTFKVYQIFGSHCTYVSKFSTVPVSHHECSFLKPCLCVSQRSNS
Rh123 counter – membrane potential counter-screen of mitochondrial pore inhibitors | shares compounds with MPTP block | isolated mitochondria, Rhodamine 123 fluorescence | inhibition, % at 10 µM | hit rate 78% among 5,000; in the data active = inhibition above about 22%;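 also: 0% = DMSO vehicle and 100% = positive control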
An asterisk follows results filed as active. Compounds with a hit are over-represented: about 6.4% of the library has one in this group of screens.

Screening COc1ccc(-c2nc3ccc(C)cn3c2NCc2ccccc2)cc1SC1CCCCC1 returned MPTP block 98*, TbMetRS inhib 0, NR3A LBD binder -40 and Rh123 counter 95*.
For O=C(N/N=C/c1ccc(F)cc1)c1ccccc1 the results were MPTP block -4, TbMetRS inhib -1, CHOP inh -20, NR3A LBD binder -17, WT yeast gro inh -3 and EBV gp42 block -3.
`Cc1c(Cl)cccc1NC(=S)NCC1COc2ccccc2O1` (stereo not drawn) gave MPTP block 63*, TbMetRS inhib 1, CHOP inh 20, NR3A LBD binder 0, WT yeast gro inh 59*, EBV gp42 block 0 and Rh123 counter 93*.
For O=[N+]([O-])c1ccc(-c2cnc(SC(c3ccccc3)c3ccccc3)[nH]2)cc1 the results were MPTP block 90*, TbMetRS inhib 0, CHOP inh 73*, NR3A LBD binder 26*, WT yeast gro inh 48, EBV gp42 block -44 and Rh123 counter 76*.
`CC(=O)N1CCc2cc(S(=O)(=O)NCCC3=CCCCC3)ccc21` gave MPTP block 61*, TbMetRS inhib -2, NR3A LBD binder 2 and Rh123 counter 82*.
`O=C(Cn1cc(C(=O)c2cccs2)c2ccccc21)NCC1CCCO1` (stereo not drawn) gave MPTP block 0, TbMetRS inhib 0, CHOP inh 39, NR3A LBD binder 5, WT yeast gro inh -6 and EBV gp42 block -16.
Screening COc1cccc(-c2csc(N3CCN(C(=O)Nc4ccc(Cl)cc4)CC3)n2)c1 returned MPTP block 88*, TbMetRS inhib 0, CHOP inh 7, NR3A LBD binder 15*, WT yeast gro inh 67*, EBV gp42 block -6 and Rh123 counter 89*.
`N#C/C(=C/c1ccc(N2CCCC2)c([N+](=O)[O-])c1)c1nc2ccccc2[nH]1` gave MPTP block 53*, TbMetRS inhib 0, CHOP inh 78*, NR3A LBD binder 12*, WT yeast gro inh 7, EBV gp42 block 5 and Rh123 counter 35*.
CC1CCc2nc(NC(=O)Cc3cccs3)sc2C1 (stereo not drawn) was read as MPTP block -2, TbMetRS inhib -1, CHOP inh 7, NR3A LBD binder -3, WT yeast gro inh 27 and EBV gp42 block -20.
Screening S=C(Nc1ccc(Oc2ccccc2)cc1)NC1CCCC1 returned MPTP block 87*, TbMetRS inhib 0, CHOP inh 3, NR3A LBD binder 0, WT yeast gro inh 62*, EBV gp42 block 1 and Rh123 counter 84*.
`Oc1ccccc1C1CC(c2cccs2)=NC(c2cccc(Br)c2)N1` (stereo not drawn) gave MPTP block 84*, TbMetRS inhib -1, CHOP inh 17, NR3A LBD binder 2, WT yeast gro inh 17, EBV gp42 block 4 and Rh123 counter 97*.
Screening Cc1ccccc1CSc1ncc(C#N)c(N)n1 returned MPTP block 0, TbMetRS inhib 0, CHOP inh 2, NR3A LBD binder -2, WT yeast gro inh 13 and EBV gp42 block -22.
For COc1ccc(Cn2nnnc2CN2CCCCCC2)cc1 the results were MPTP block 2, TbMetRS inhib 0, CHOP inh -3, NR3A LBD binder -1, WT yeast gro inh 5 and EBV gp42 block 3.
Screening CCCCc1ccc(S(=O)(=O)NNC(=S)NCc2ccco2)cc1 returned MPTP block 83*, TbMetRS inhib 0, CHOP inh 7, NR3A LBD binder -6, WT yeast gro inh 37, EBV gp42 block 2 and Rh123 counter 65*.
Screening COC(=O)c1sccc1NC(=S)N1CCN(C)CC1 returned MPTP block 2, TbMetRS inhib 0, CHOP inh 9, NR3A LBD binder 0, WT yeast gro inh 1 and EBV gp42 block -15.
`COc1ccc(CNC(=O)C2CCN(S(=O)(=O)c3cccc(C(F)(F)F)c3)CC2)cc1` gave MPTP block 0, TbMetRS inhib -1 and NR3A LBD binder 1.
Cc1ccc(C)c(NC(=S)c2ccccn2)c1 was read as MPTP block 0, TbMetRS inhib 0, CHOP inh -121, NR3A LBD binder 3, WT yeast gro inh 64 and EBV gp42 block 0.
Screening Cc1cc2nc(-c3nnnn3Cc3ccccc3)c(=O)[nH]c2cc1C returned MPTP block -1 and TbMetRS inhib 0.
For Cc1ccc(Cc2c(C)c(C#N)c3[nH]c4ccccc4n3c2=O)cc1 the results were MPTP block 89*, TbMetRS inhib 1, CHOP inh 56, NR3A LBD binder 4, EBV gp42 block -10 and Rh123 counter 70*.
For O=C(CSc1nnc(-c2cccnc2)s1)Nc1ccnc2ccccc12 the results were MPTP block 104*, TbMetRS inhib 1, CHOP inh 56, NR3A LBD binder 1, WT yeast gro inh -4, EBV gp42 block -20 and Rh123 counter 73*.
For CC(/C=N\NC(=O)Cn1c(C)nc2ccccc21)=C\c1ccccc1 the results were MPTP block 54*, TbMetRS inhib 0, CHOP inh 59, NR3A LBD binder -4, WT yeast gro inh 1, EBV gp42 block -5 and Rh123 counter 65*.
CC(=O)Oc1c(I)cc(I)cc1C(=O)Nc1ccc(Cl)cc1 was read as MPTP block 70*, TbMetRS inhib 0, NR3A LBD binder 16* and Rh123 counter 69*.
O=S(=O)(c1cc(F)ccc1F)N1CCN(c2ccccn2)CC1 was read as MPTP block 2, TbMetRS inhib -1 and NR3A LBD binder 2.
For Oc1ccccc1/C=N/NC(=S)NC1CC2CCC1C2 (stereo not drawn) the results were MPTP block 54*, TbMetRS inhib -1, CHOP inh -1, NR3A LBD binder -9, EBV gp42 block 5 and Rh123 counter 67*.
`Cc1cc(OCC(=O)O)c2cccc(C)c2n1` gave MPTP block 1, TbMetRS inhib 0, CHOP inh -19, NR3A LBD binder 1, WT yeast gro inh -2 and EBV gp42 block 2.
Screening Cc1ccccc1OCCNC(=O)CSc1ccc(C(F)(F)F)cc1[N+](=O)[O-] returned MPTP block 93*, TbMetRS inhib 0, CHOP inh 52, NR3A LBD binder -6, WT yeast gro inh 0, EBV gp42 block -12 and Rh123 counter 73*.
Screening O=C1c2cccc3cccc(c23)C(=O)N1CCN1CCN(CC(O)COc2ccc3ccccc3c2)CC1 (stereo not drawn) returned MPTP block 3, TbMetRS inhib 0, CHOP inh 16, NR3A LBD binder 0, WT yeast gro inh 99 and EBV gp42 block -11.
Cc1cccc(NS(=O)(=O)c2ccc(C)c(C(=O)N3CCN(C(=O)c4ccco4)CC3)c2)c1 was read as MPTP block -1, TbMetRS inhib 0 and NR3A LBD binder -1.
For COc1ccc(CN2C(=O)CS/C2=N/N=C/c2cccs2)cc1 the results were MPTP block 82*, TbMetRS inhib 0, CHOP inh -6, NR3A LBD binder 1, EBV gp42 block -3 and Rh123 counter 62*.
`CCOc1cccc(NC(=O)C2CC(=O)N(C)C(=Nc3ccccc3)S2)c1` (stereo not drawn) gave MPTP block 1, TbMetRS inhib -2, CHOP inh 32, NR3A LBD binder -16, WT yeast gro inh 3 and EBV gp42 block 18.
Screening CCn1nnnc1SCC(=O)N1CCN(Cc2ccc3c(c2)OCCO3)CC1 returned MPTP block -2, TbMetRS inhib 0 and NR3A LBD binder 1.

Screens from PubChem.
